Test results published in BindingDB's records for doi:10.1016/j.ejmech.2011.01.016 (National Institute of Pharmaceutical Education and Research, 2011).

biological target: Reverse transcriptase (Human immunodeficiency virus 1, UniProt Q9WKE8); assay: Inhibition of Human immunodeficiency virus 1 NL4.3 reverse transcriptase activity
Outline: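 Colorimetric HIV-1 reverse transcriptase inhibition assay run with a commercial RT assay kit per the manufacturer's protocol; nevirapine positive control; IC50 determined.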

Row | Structure (SMILES) | IC50 [µM]
1 | COc1cc2c(cc1O)-c1cc3ccc(OC)c(OC)c3c[n+]1CC2 [2-hydroxy-3,9,10-trimethoxy-5,6-dihydroisoquino[3,2-a]isoquinolinium] | 171
2 | COc1ccc2cc3[n+](cc2c1OC)CCc1cc2c(cc1-3)OCO2 [Berberinechloride] | 297
3 | COc1cc2c(cc1O)CC[n+]1cc3c(OC)c(OC)ccc3cc1-2 [jatrorrhizine] | 209
